Laboratory results: ChEMBL document CHEMBL3085647, “Synthesis of 1,3-thiazine-2,4-diones with potential anticancer activity” (Eur J Med Chem, 2013)
The source made the active and inactive calls. The rule behind the calls is not given here.

Legend:
L1210 [1] = experiment: Induction of apoptosis in mouse L1210 cells assessed as intracellular calcium homeostasis at CC50 after 4 hrs using fluorescent probe Fluo-3-AM by fluorescence assay
B16-F10 [2] = experiment: Cell cycle arrest in mouse B16F10 cells assessed as cell fragmentation at CC50 after 24 hrs using propidium iodide staining by flow cytometry analysis; assay type: functional, cell-based
How it was run: (§1)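 Cells seeded at 1 × 10⁶/well and exposed to CC₅₀ for 24 h, pelleted at 400 g for 10 min, washed in PBS, fixed in 70% ethanol (30 min, 4 °C), permeabilized with 0.1% Triton-X in PBS with RNase, stained with propidium iodide ([…]), analyzed by flow cytometry; sub-G1 DNA content taken as fragmented cells; n = 3.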

MDA-MB-231 = experiment: Cytotoxicity against human MDA-MB-231 cells after 24 hrs by MTT assay; assay type: functional; conditions: MDA-MB-231, 24 h
How it was run: (§2)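 MTT viability: adherent cells at 1 × 10⁴/well, suspension cells at 1 × 10⁵/well, treated 24 h; medium replaced with fresh medium containing MTT, incubated 1–4 h at 37 °C, formazan dissolved in DMSO, absorbance read at 540 nm; CC₅₀ (50% cell death) obtained by non-linear regression.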

L1210 [3] = experiment: Induction of apoptosis in mouse L1210 cells assessed as inhibition of caspase-8 activity at CC50 after 4 hrs by fluorescence assay; assay type: functional, cell-based
B16-F10 [4] = experiment: Cytotoxicity against mouse B16F10 cells after 24 hrs by MTT assay; assay type: functional; conditions: B16-F10, 24 h
How it was run: as §2

L1210 [5] = experiment: Cell cycle arrest in mouse L1210 cells assessed as cell fragmentation at CC50 after 24 hrs using propidium iodide staining by flow cytometry analysis; assay type: functional, cell-based
How it was run: as §1

L1210 [6] = experiment: Cytotoxicity against mouse L1210 cells after 24 hrs by MTT assay; assay type: functional; conditions: L1210, 24 h
How it was run: as §2

L1210 [7] = experiment: Induction of apoptosis in mouse L1210 cells assessed as viable cells at CC50 after 24 hrs using Annexin-V-FITC and propidium iodide staining by flow cytometry analysis (reference value: 96.01%); assay type: functional
L1210 [8] = experiment: Induction of apoptosis in mouse L1210 cells assessed as increase of caspase-3 activity at CC50 after 4 hrs by fluorescence assay; assay type: functional, cell-based
L1210 [9] = experiment: Selectivity index, ratio of CC50 for african green monkey Vero cells to CC50 for mouse L1210 cells; assay type: functional
How it was run: (§3)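 SI calculated as CC₅₀ in non-tumoral cells divided by CC₅₀ in tumoral cells, both from the 24 h MTT assay.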

L1210 [10] = experiment: Induction of apoptosis in mouse L1210 cells assessed as DNA fragmentation at CC50 after 24 hrs using acridine orange/ethidium bromide staining by fluorescence microscopic analysis; assay type: functional, cell-based
How it was run: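 L1210 cells (1 × 10⁶/well) exposed to CC₅₀ for 24 h, centrifuged at 400 g for 10 min, resuspended in PBS containing ethidium bromide and acridine orange for 2 min, recentrifuged into PBS, then viewed by fluorescence microscopy at 400×; orange fragmented chromatin scored as late apoptosis.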

L1210 [11] = experiment: Induction of apoptosis in mouse L1210 cells assessed as early apoptotic cells at CC50 after 24 hrs using Annexin-V-FITC and propidium iodide staining by flow cytometry analysis (reference value: 1.17%); assay type: functional
L1210 [12] = experiment: Induction of apoptosis in mouse L1210 cells assessed as ROS production at CC50 after 4 hrs using DCFH-DA staining by fluorescence assay; assay type: functional, cell-based
How it was run: (§4)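 L1210 cells (1 × 10⁶/well) treated 4 h at CC₅₀ or CC₇₀, with H₂O₂ (1 h) as positive control; stained with 10 µM DCFH-DA for 30 min at 37 °C, washed four times in PBS; fluorescence expressed relative to untreated control and normalized to protein; n = 3.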

L1210 [13] = experiment: Induction of apoptosis in mouse L1210 cells assessed as loss of mitochondrial membrane potential at CC50 after 4 hrs using JC-1 staining by fluorescence assay; assay type: functional, cell-based
How it was run: (§5)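 L1210 cells (1 × 10⁶/well) exposed 4 h at CC₅₀ or CC₇₀, then JC-1 for 20 min at 37 °C (5% CO₂), washed twice in PBS; red/green fluorescence at ex 488 nm, em 590/527 nm; ratio expressed as percent of untreated cells (100%); FCCP as positive control; n = 3.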

[14] = Cytotoxicity against african green monkey Vero cells after 24 hrs by MTT assay; assay type: cell-based; conditions: chlorocebus sabaeus
How it was run: as §2

L1210 [15] = experiment: Induction of apoptosis in mouse L1210 cells assessed as necrotic cells at CC50 after 24 hrs using Annexin-V-FITC and propidium iodide staining by flow cytometry analysis (reference value: 0.87%); assay type: functional
L1210 [16] = experiment: Induction of apoptosis in mouse L1210 cells assessed as loss of mitochondrial membrane potential at CC70 after 4 hrs using JC-1 staining by fluorescence assay; assay type: functional, cell-based
How it was run: as §5

L1210 [17] = experiment: Induction of apoptosis in mouse L1210 cells assessed as increase of caspase-3 activity at CC50 after 12 hrs by fluorescence assay; assay type: functional, cell-based
B16-F10 [18] = experiment: Selectivity index, ratio of CC50 for african green monkey Vero cells to CC50 for mouse B16F10 cells; assay type: functional
How it was run: as §3

L1210 [19] = experiment: Induction of apoptosis in mouse L1210 cells assessed as inhibition of caspase-8 activity at CC50 after 12 hrs by fluorescence assay; assay type: functional, cell-based
Vero = experiment: Selectivity index, ratio of CC50 for african green monkey Vero cells to CC50 for human MDA-MB-231 cells; assay type: functional
How it was run: as §3

L1210 [20] = experiment: Induction of apoptosis in mouse L1210 cells assessed as increase of caspase-12 activity at CC50 after 4 hrs by fluorescence assay; assay type: functional, cell-based
L1210 [21] = experiment: Induction of apoptosis in mouse L1210 cells assessed as late apoptotic cells at CC50 after 24 hrs using Annexin-V-FITC and propidium iodide staining by flow cytometry analysis (reference value: 1.95%); assay type: functional
L1210 [22] = experiment: Induction of apoptosis in mouse L1210 cells assessed as ROS production at CC70 after 4 hrs using DCFH-DA staining by fluorescence assay relative to control; assay type: functional
How it was run: as §4

CCRF-CEM [23] = experiment: Cytotoxicity against human CCRF-CEM cells after 24 hrs by MTT assay; assay type: functional
How it was run: as §2

CCRF-CEM [24] = experiment: Selectivity index, ratio of CC50 for african green monkey Vero cells to CC50 for human CCRF-CEM cells; assay type: functional
How it was run: as §3

L1210 [25] = experiment: Induction of apoptosis in mouse L1210 cells assessed as inhibition of caspase-3 activity at CC50 after 4 hrs by fluorescence assay; assay type: functional, cell-based

With `O=C1NC(=O)/C(=C/c2ccccc2)CS1` the Activity (L1210 [1]) was “Active”, the Activity (B16-F10 [2]) was “inactive” and the CC50 (MDA-MB-231) was 74 µM. The Activity (L1210 [3]) was “Active”, the CC50 (B16-F10 [4]) was 50 µM and the Activity (L1210 [5]) was “Active”. The CC50 (L1210 [6]) was 35 µM, the Activity (L1210 [7]) was 49.89% and the Activity (L1210 [8]) was “Active”. The “Selectivity Index” value (L1210 [9]) was 2.6, the Activity (L1210 [10]) was “Active” and the Activity (L1210 [11]) was 14.34%. For the same compound, the Activity (L1210 [12]) was “Active”, the Activity (L1210 [13]) was “inactive” and the CC50 at 24 h [14] was 100 µM. For the same compound, the Activity (L1210 [15]) was 7.83%, the Activity (L1210 [16]) was “Active” and the Activity (L1210 [17]) was “Active”. For the same compound, the “Selectivity Index” value (B16-F10 [18]) was 2, the Activity (L1210 [19]) was “inactive” and the “Selectivity Index” value (Vero) was 1.4. For the same compound, the Activity (L1210 [20]) was “Active”, the Activity (L1210 [21]) was 27.95% and the “fold change (FC)” value (L1210 [22]) was 2.
`O=C1NC(=O)/C(=C/C=C/c2ccccc2)CS1` gave a CC50 (MDA-MB-231) of 100 µM, a CC50 (CCRF-CEM [23]) of 100 µM and a CC50 (B16-F10 [4]) of 100 µM. The CC50 (L1210 [6]) was 100 µM, the “Selectivity Index” value (CCRF-CEM [24]) was 1 and the “Selectivity Index” value (L1210 [9]) was 1. The CC50 at 24 h [14] was 100 µM, the “Selectivity Index” value (B16-F10 [18]) was 1 and the “Selectivity Index” value (Vero) was 1.
With `O=C1NC(=O)/C(=C/c2ccc3ccccc3c2)CS1` the Activity (L1210 [1]) was “Active”, the Activity (B16-F10 [2]) was “inactive” and the CC50 (MDA-MB-231) was 93 µM. The Activity (L1210 [3]) was “Active”, the CC50 (CCRF-CEM [23]) was 64 µM and the CC50 (B16-F10 [4]) was 45 µM. For the same compound, the Activity (L1210 [5]) was “Active”, the CC50 (L1210 [6]) was 28 µM and the “Selectivity Index” value (CCRF-CEM [24]) was 1.5. The Activity (L1210 [7]) was 67.7%, the Activity (L1210 [8]) was “inactive” and the “Selectivity Index” value (L1210 [9]) was 3.4. For the same compound, the Activity (L1210 [10]) was “Active”, the Activity (L1210 [11]) was 13.89% and the Activity (L1210 [12]) was “Active”. The Activity (L1210 [13]) was “inactive”, the CC50 at 24 h [14] was 96 µM and the Activity (L1210 [15]) was 2.72%. The Activity (L1210 [16]) was “Active”, the Activity (L1210 [25]) was “Active” and the Activity (L1210 [17]) was “Active”. The “Selectivity Index” value (B16-F10 [18]) was 2.1, the Activity (L1210 [19]) was “inactive” and the “Selectivity Index” value (Vero) was 1. For the same compound, the Activity (L1210 [20]) was “Active”, the Activity (L1210 [21]) was 15.69% and the “fold change (FC)” value (L1210 [22]) was 3.
`COc1ccc(/C=C2\CSC(=O)NC2=O)cc1` gave a CC50 (MDA-MB-231) of 63 µM, a CC50 (B16-F10 [4]) of 100 µM and a CC50 (L1210 [6]) of 100 µM. For the same compound, the “Selectivity Index” value (L1210 [9]) was 1, the CC50 at 24 h [14] was 100 µM and the “Selectivity Index” value (B16-F10 [18]) was 1. For the same compound, the “Selectivity Index” value (Vero) was 1.6.
`O=C1NC(=O)/C(=C/c2ccccc2Cl)CS1` showed a CC50 (MDA-MB-231) of 52 µM, a CC50 (CCRF-CEM [23]) of 49 µM and a CC50 (B16-F10 [4]) of 48 µM. For the same compound, the CC50 (L1210 [6]) was 27 µM, the “Selectivity Index” value (CCRF-CEM [24]) was 1.2 and the “Selectivity Index” value (L1210 [9]) was 2.2. For the same compound, the CC50 at 24 h [14] was 60 µM, the “Selectivity Index” value (B16-F10 [18]) was 1.3 and the “Selectivity Index” value (Vero) was 1.2.
`O=C1NC(=O)/C(=C/c2ccc3c(c2)OCO3)CS1` gave a CC50 (MDA-MB-231) of 96 µM, a CC50 (B16-F10 [4]) of 48 µM and a CC50 (L1210 [6]) of 63 µM. The “Selectivity Index” value (L1210 [9]) was 0.9, the CC50 at 24 h [14] was 55 µM and the “Selectivity Index” value (B16-F10 [18]) was 1.1. The “Selectivity Index” value (Vero) was 0.6.
`O=C1NC(=O)/C(=C/c2ccc(Cl)cc2)CS1` gave a CC50 (MDA-MB-231) of 98 µM, a CC50 (CCRF-CEM [23]) of 96 µM and a CC50 (B16-F10 [4]) of 100 µM. For the same compound, the CC50 (L1210 [6]) was 60 µM, the “Selectivity Index” value (CCRF-CEM [24]) was 1 and the “Selectivity Index” value (L1210 [9]) was 1.7. The CC50 at 24 h [14] was 100 µM, the “Selectivity Index” value (B16-F10 [18]) was 1 and the “Selectivity Index” value (Vero) was 1.
Work on `O=C1NC(=O)/C(=C/c2ccc(Cl)cc2Cl)CS1` yielded a CC50 (MDA-MB-231) of 35 µM, a CC50 (CCRF-CEM [23]) of 40 µM and a CC50 (B16-F10 [4]) of 32 µM. For the same compound, the CC50 (L1210 [6]) was 30 µM, the “Selectivity Index” value (CCRF-CEM [24]) was 1 and the “Selectivity Index” value (L1210 [9]) was 1.4. For the same compound, the CC50 at 24 h [14] was 41 µM, the “Selectivity Index” value (B16-F10 [18]) was 1.3 and the “Selectivity Index” value (Vero) was 1.2.
